Test results from ChEMBL document CHEMBL2407075, “Sulphonamido-quinoxalines: search for anticancer agent” (Eur J Med Chem, 2013).

Assays:
Assay type in all cases: functional
[1] = system: DU-145; experiment: Growth inhibition of human DU145 cells assessed as cell growth at 10^-4 M after 48 hrs by sulforhodamine B assay; conditions: DU-145, 48 h, read-out: Activity
Outline: (§1)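 Five-dose NCI-60 run (0.01, 0.1, 1, 10 and 100 µM, as 10-fold dilutions from a DMSO stock made at 400× the top final level). Cells were grown in RPMI 1640 with 5% FBS and 2 mM glutamine and plated for 24 h. They were then exposed for 48 h at 37 °C and 5% CO2. TCA fixation was followed by SRB staining with A515 read-out. Percent growth was taken relative to time-zero and control plates.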

[2] = system: NCI-H23; experiment: Growth inhibition of human NCI-H23 cells assessed as cell growth at 10^-7 M after 48 hrs by sulforhodamine B assay; conditions: NCI-H23, 48 h, read-out: Activity
[3] = system: SF-268; experiment: Growth inhibition of human SF268 cells assessed as cell growth at 10^-4 M after 48 hrs by sulforhodamine B assay; conditions: SF-268, 48 h, read-out: Activity
[4] = system: NCI-H23; experiment: Growth inhibition of human NCI-H23 cells after 48 hrs by sulforhodamine B assay; conditions: NCI-H23, 48 h; for CC50: read-out: LC50 (the source's name)
Outline: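 Five-dose NCI 60 screen at 0.01, 0.1, 1, 10 and 100 µM, 48 h exposure after 24 h preincubation, in RPMI 1640 with 5% FBS and 2 mM glutamine. Fixed with TCA (10% final for adherent cells, 16% for suspension cells), stained with SRB, A515 read. Percent growth uses time-zero (Tz), control and treated plates. GI50, TGI and LC50 are read from the dose-response curves.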

[5] = system: 786-0; experiment: Growth inhibition of human 786-0 cells assessed as cell growth at 10^-8 M after 48 hrs by sulforhodamine B assay; conditions: 786-0, 48 h, read-out: Activity; outline: as §1
[6] = system: BT-549; experiment: Growth inhibition of human BT549 cells assessed as cell growth at 10^-8 M after 48 hrs by sulforhodamine B assay; conditions: BT-549, 48 h, read-out: Activity; outline: as §1
[7] = system: BT-549; experiment: Growth inhibition of human BT549 cells assessed as cell growth at 10^-4 M after 48 hrs by sulforhodamine B assay; conditions: BT-549, 48 h, read-out: Activity; outline: as §1
[8] = system: 786-0; experiment: Growth inhibition of human 786-0 cells assessed as cell growth at 10^-6 M after 48 hrs by sulforhodamine B assay; conditions: 786-0, 48 h, read-out: Activity; outline: as §1
[9] = system: HOP-62; experiment: Growth inhibition of human HOP62 cells assessed as cell growth at 10^-7 M after 48 hrs by sulforhodamine B assay; conditions: HOP-62, 48 h, read-out: Activity
Outline: (§2)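 Five-dose screen at NCI. Cells in RPMI 1640 with 5% FBS and 2 mM L-glutamine, seeded at 5000–40,000 cells/well and grown 24 h at 37 °C, 5% CO2 before dosing, with time-zero plates TCA-fixed. Drug diluted from DMSO stock to 0.01, 0.1, 1, 10 and 100 µM final, 48 h. Cells fixed with cold TCA (10% final), stained with 0.4% SRB and read at 515 nm. Percent growth from Tz, control and test absorbances; GI50, TGI and LC50 from dose-response curves.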

[10] = system: HOP-92; experiment: Growth inhibition of human HOP92 cells assessed as cell growth at 10^-8 M after 48 hrs by sulforhodamine B assay; conditions: HOP-92, 48 h, read-out: Activity; outline: as §2
[11] = system: TK-10; experiment: Growth inhibition of human TK10 cells assessed as cell growth at 10^-6 M after 48 hrs by sulforhodamine B assay; conditions: TK-10, 48 h, read-out: Activity
[12] = system: PC-3; experiment: Growth inhibition of human PC3 cells assessed as cell growth at 10^-8 M after 48 hrs by sulforhodamine B assay; conditions: PC-3, 48 h, read-out: Activity
[13] = system: NCI-H23; experiment: Growth inhibition of human NCI-H23 cells assessed as cell growth at 10^-8 M after 48 hrs by sulforhodamine B assay; conditions: NCI-H23, 48 h, read-out: Activity
[14] = Growth inhibition of human NCI-ADR-RES cells assessed as cell growth at 10^-5 M after 48 hrs by sulforhodamine B assay; conditions: read-out: Activity
[15] = system: SF-295; experiment: Growth inhibition of human SF295 cells assessed as cell growth at 10^-6 M after 48 hrs by sulforhodamine B assay; conditions: SF-295, 48 h, read-out: Activity
[16] = system: OVCAR-8; experiment: Growth inhibition of human OVCAR8 cells assessed as cell growth at 10^-5 M after 48 hrs by sulforhodamine B assay; conditions: OVCAR-8, 48 h, read-out: Activity
[17] = system: HOP-62; experiment: Growth inhibition of human HOP62 cells assessed as cell growth at 10^-6 M after 48 hrs by sulforhodamine B assay; conditions: HOP-62, 48 h, read-out: Activity; outline: as §2
[18] = system: MDA-MB-231; experiment: Growth inhibition of human MDA-MB-231 cells assessed as cell growth at 10^-6 M after 48 hrs by sulforhodamine B assay; conditions: MDA-MB-231, 48 h, read-out: Activity
[19] = system: CAKI-1; experiment: Growth inhibition of human CAKI-1 cells assessed as cell growth at 10^-4 M after 48 hrs by sulforhodamine B assay; conditions: CAKI-1, 48 h, read-out: Activity; outline: as §1
[20] = system: U-251; experiment: Growth inhibition of human U251 cells assessed as cell growth at 10^-8 M after 48 hrs by sulforhodamine B assay; conditions: U-251, 48 h, read-out: Activity
[21] = system: Malme-3M; experiment: Growth inhibition of human MALME-3M cells assessed as cell growth at 10^-4 M after 48 hrs by sulforhodamine B assay; conditions: read-out: Activity
[22] = system: SNB-75; experiment: Growth inhibition of human SNB75 cells assessed as cell growth at 10^-6 M after 48 hrs by sulforhodamine B assay; conditions: SNB-75, 48 h, read-out: Activity
[23] = system: M14; experiment: Growth inhibition of human M14 cells after 48 hrs by sulforhodamine B assay; conditions: M14, 48 h, read-out: LC50 (the source's name)
Outline: (§3)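 Adherent cells in RPMI 1640 with 5% FBS and 2 mM L-glutamine were plated at 5000–40,000 cells/well and grown 24 h. Five concentrations (0.01–100 µM, DMSO stock) were added for 48 h at 37 °C. Cells were fixed with cold TCA (10% final) and stained with SRB, read at 515 nm. GI50 came from log concentration–growth curves against time-zero and control plates.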

[24] = system: DU-145; experiment: Growth inhibition of human DU145 cells assessed as cell growth at 10^-5 M after 48 hrs by sulforhodamine B assay; conditions: DU-145, 48 h, read-out: Activity; outline: as §1
[25] = system: COLO 205; experiment: Growth inhibition of human COLO205 cells assessed as cell growth at 10^-5 M after 48 hrs by sulforhodamine B assay; conditions: COLO 205, 48 h, read-out: Activity; outline: as §1
[26] = system: Malme-3M; experiment: Growth inhibition of human MALME-3M cells after 48 hrs by sulforhodamine B assay; conditions: read-out: LC50 (the source's name); outline: as §3
[27] = system: UO-31; experiment: Growth inhibition of human UO31 cells assessed as cell growth at 10^-8 M after 48 hrs by sulforhodamine B assay; conditions: UO-31, 48 h, read-out: Activity
[28] = system: M14; experiment: Growth inhibition of human M14 cells assessed as cell growth at 10^-6 M after 48 hrs by sulforhodamine B assay; conditions: M14, 48 h, read-out: Activity

Row | Compound | growth at 100 µM [1] [%] | growth at 0.1 µM [2] [%] | growth at 100 µM [3] [%] | TGI [4] [µM] | CC50 [4] [µM] | growth at 0.01 µM [5] [%] | growth at 0.01 µM [6] [%] | growth at 100 µM [7] [%] | growth at 1 µM [8] [%] | growth at 0.1 µM [9] [%] | growth at 0.01 µM [10] [%] | growth at 1 µM [11] [%] | growth at 0.01 µM [12] [%] | growth at 0.01 µM [13] [%] | growth at 10 µM [14] [%] | growth at 1 µM [15] [%] | growth at 1 µM [17] [%] | growth at 1 µM [18] [%] | growth at 100 µM [19] [%] | growth at 0.01 µM [20] [%] | further results
1 | O=S(=O)(Nc1ccc(Cl)cc1)c1ccc2nc(-c3ccccc3)c(-c3ccccc3)nc2c1 | 65 | 92 | 76 | > 100 | > 100 | 97 | 98 | 61 | 93 | 100 | 96 | 108 | 90 | 97 | 14 | 82 | 105 | 83 | 65 | 97 | growth at 10 µM [16]: 6%; growth at 100 µM [21]: 108%; growth at 1 µM [22]: 69%; CC50 [23]: > 100 µM; growth at 10 µM [24]: 26%; growth at 10 µM [25]: -11%; CC50 [26]: > 100 µM; growth at 0.01 µM [27]: 87%; growth at 1 µM [28]: 94%
2 | O=S(=O)(Nc1ccccn1)c1ccc2nc(-c3ccccc3)c(-c3ccccc3)nc2c1 | 59 | 94 | 64 | > 100 | > 100 | 100 | 99 | 49 | 96 | 101 | 94 | 114 | 97 | 95 | -1 | 90 | 115 | 89 | 73 | 99 | GI50 [4]: 2.45 µM; growth at 100 µM [21]: 97%; growth at 1 µM [22]: 75%; CC50 [23]: > 100 µM; growth at 10 µM [24]: 31%; growth at 10 µM [25]: -73%; CC50 [26]: > 100 µM; growth at 0.01 µM [27]: 88%; growth at 1 µM [28]: 98%
